Source: PubChem BioAssay
A selection: hits, their analogues and other compounds. The true share with any hit is near 1.8%.
Runt-CBFb FRET: inhibitors of human RUNX1 Runt domain binding to CBFb; Q01196+Q13951; Cerulean-Runt/Venus-CBFb FRET ratio 530/480, 1 h; inhibition, % at 20 µM; 220,000 tested, 0.46% active; AID 1496;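 active = inhibition over about 50% at 20 µM in the single-dose screen, limit read from the data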
Target sequence (Q01196 whole entry, looked up, the tested form may be a part): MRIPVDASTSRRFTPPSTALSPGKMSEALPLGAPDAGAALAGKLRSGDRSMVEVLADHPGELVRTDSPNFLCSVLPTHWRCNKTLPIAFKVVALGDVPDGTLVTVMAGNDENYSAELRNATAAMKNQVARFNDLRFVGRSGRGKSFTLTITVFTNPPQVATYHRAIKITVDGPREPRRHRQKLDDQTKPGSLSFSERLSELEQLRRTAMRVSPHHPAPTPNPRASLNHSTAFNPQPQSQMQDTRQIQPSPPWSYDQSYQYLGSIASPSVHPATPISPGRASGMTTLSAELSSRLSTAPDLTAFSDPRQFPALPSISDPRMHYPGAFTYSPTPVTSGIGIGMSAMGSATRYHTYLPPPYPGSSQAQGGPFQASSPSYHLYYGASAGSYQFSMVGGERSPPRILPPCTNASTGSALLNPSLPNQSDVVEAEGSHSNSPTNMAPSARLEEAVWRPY
Target sequence (Q13951 whole entry, looked up, the tested form may be a part): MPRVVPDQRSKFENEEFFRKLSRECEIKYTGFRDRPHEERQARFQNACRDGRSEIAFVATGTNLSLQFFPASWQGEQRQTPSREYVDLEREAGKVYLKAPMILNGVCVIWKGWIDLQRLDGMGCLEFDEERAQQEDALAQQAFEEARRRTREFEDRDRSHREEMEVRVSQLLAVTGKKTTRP
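Assay system: Cerulean-tagged RUNX1 Runt domain (FRET donor) fusion protein / Amount: 100 nM each of Venus-CBFb and Cerulean-Runt domain / Medium: Tris buffer pH 7.5 with salts and BSA / Also added: Venus-CBFb 100 nM / Schedule: 1 h complex formation plus 1 h compound treatment, room temperature / Signal: FRET fluorescence / Read-out: loss of energy transfer signal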
RanGTP-Impb inh: inhibitors of RanGTP-importin-beta interaction, primary screen, biochemical, FRET, CFP-Ran, YFP-importin-beta, homogeneous | cell-free CFP-Ran/YFP-importin-beta FRET ratio | inhibition, % (test concentration not listed) | 300,000 tested, 1.1% active;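 active = more than half of the replicate wells show a fall in the fluorescence ratio signal beyond about 16%, limit read from the data, passing the limit was not always enough; inconclusive = exactly half of the replicate wells pass the set limit; inactive = fewer than half of replicates pass the limit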
Hck Nef HTS: inhibitors of human Hck kinase activated by Nef; P08631; Recombinant Hck-YEEI plus Nef, Z-Lyte FRET kinase assay; inhibition, % at 20 µM; 220,000 tested, 0.68% active; AID 463187;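 active = Hck-Nef kinase inhibition above about 50%, limit read from the data; inactive = inhibition below that limit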
Runt-SMMHC FRET: blocks binding of human RUNX1 Runt domain to CBFb-SMMHC | AID 1434 | Cerulean-Runt/Venus-CBFb-SMMHC FRET ratio 530/480, 1 h | 220,000 tested, 0.74% active | Q01196+Q13951 | inhibition, % at 20 µM;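 active = mean inhibition across duplicate retests at 20 µM reaching about 50%, limit read from the data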;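 note: inhibitors lower the FRET ratio by blocking Runt binding to CBFb-SMMHC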
RUNX1 CBFb TR: inhibitors of human RUNX1 Runt domain binding to CBFb; AID 1502; 480 tested, 20% active; shares compounds with Runt-CBFb FRET; inhibition, % at 20 µM; TR-FRET RUNX1 Runt domain-CBFb binding; in the data active = inhibition above about 40%
YIC counter: counter-screen for RanGTP-importin-beta inhibitors: YIC FRET probe; IC50, µM; Purified YIC probe, intramolecular FRET ratio YFP/CFP; 1,000 tested, 40% active; shares compounds with RanGTP-Impb inh;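 active = fitted half-maximal inhibitory concentration no more than tenfold above the top dose tested; inconclusive = flat fit with 30 to 70% activity, or poor fit; inactive = half-maximal concentration beyond tenfold above the top dose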
Each line names hits and unclear results; the compound was inactive in the other large screens (follow-up assays come after a bar, where shown).

C[C@@H]1CN([C@@H](C)CO)C(=O)c2cc(NS(C)(=O)=O)ccc2O[C@@H](C)CCCCO[C@H]1CN(C)C(=O)Cc1ccccc1	none (no result: Runt-CBFb FRET, RanGTP-Impb inh, Hck Nef HTS, Runt-SMMHC FRET) | YIC counter inactive
O=C(CNC(=O)c1ccc(Br)o1)NNC(=O)c1ccccc1O	none (no result: Runt-CBFb FRET, Hck Nef HTS, Runt-SMMHC FRET)
CCN1CCc2nc(NC(=O)c3ccc4c(c3)OCCO4)sc2C1	Runt-CBFb FRET 51, RanGTP-Impb inh 80, Runt-SMMHC FRET 112 | RUNX1 CBFb TR inactive
CNc1sc(C(=O)c2ccc(F)cc2)c(N)c1-c1nc2ccccc2s1	none
CCc1ccc(S(=O)(=O)Nc2ccc(-c3nc4cccnc4s3)cc2)s1	Runt-CBFb FRET 80, RanGTP-Impb inh 40, Runt-SMMHC FRET 148 | RUNX1 CBFb TR inactive | YIC counter 9.7
Cc1ccc(OCc2cc(C(=O)N(C)CCc3ccccn3)no2)cn1	none (no result: Runt-CBFb FRET, Hck Nef HTS, Runt-SMMHC FRET)
CCN(CC)Cc1c(O)c(Cl)cc2c3c(c(=O)oc12)CCCC3	Runt-CBFb FRET 107.0, RanGTP-Impb inh 47.7, Hck Nef HTS 112.6 | YIC counter 23.1
CCOC(=O)Cn1c2ccccc2c2nc3ccccc3nc21	none
CC(=O)c1c[nH]c2ccc(C)cc2c1=O	none
COc1ccc(-c2cc(C(=O)N/N=C/c3cccnc3)c3cc(C)cc(C)c3n2)cc1	none (no result: Runt-CBFb FRET, Hck Nef HTS, Runt-SMMHC FRET)
Cc1cc(O)cc(C)c1Cl	none (no result: Runt-CBFb FRET, Hck Nef HTS, Runt-SMMHC FRET)
COc1ccc(/C=N/NC(=O)c2nc(-c3ccccc3)n(-c3ccccc3)n2)cc1OC	Runt-CBFb FRET 76.0 | RUNX1 CBFb TR inactive
CCOC(=O)c1nn(-c2ccc(Cl)cc2)c(C)cc1=O	none (no result: Runt-CBFb FRET, Hck Nef HTS, Runt-SMMHC FRET)
CCc1c(C(=O)NNC(=O)Nc2ccc3c(c2)OCO3)csc1C	none (no result: Runt-CBFb FRET, Hck Nef HTS, Runt-SMMHC FRET)
Cc1cc2c(c(=O)n1Cc1cccnc1)C(Cc1ccccc1)C(C#N)=C(N)O2 (stereo unspecified)	Runt-CBFb FRET 57.8, RanGTP-Impb inh 36.3, Runt-SMMHC FRET 85.5 | RUNX1 CBFb TR inactive
COC(=O)c1ccccc1N/C=C1\CCc2c(c(C)nn2-c2ccccn2)C1=O	Runt-CBFb FRET 53.5, RanGTP-Impb inh 35.9, Runt-SMMHC FRET 63.0 | RUNX1 CBFb TR 50.6
Cc1ccc(NC(=S)C2=C(O)c3sccc3N(C)S2(=O)=O)cc1	Runt-CBFb FRET 65, RanGTP-Impb inh 81, Runt-SMMHC FRET 73 | RUNX1 CBFb TR inactive
Cc1cc2c(c(=O)n1CCc1ccccc1)C(c1ccco1)C(C#N)=C(N)O2 (stereo unspecified)	Runt-CBFb FRET 61.9 (no result: Runt-SMMHC FRET) | RUNX1 CBFb TR inactive
Cc1ccc(C(=O)/C=C\C(=O)c2ccc(C)cc2)cc1	Runt-CBFb FRET 62, Runt-SMMHC FRET 51 | RUNX1 CBFb TR inactive
CN(C)S(=O)(=O)c1cccc(NC(=O)c2ccc3c(c2)OCCO3)c1	none (no result: Runt-CBFb FRET, Hck Nef HTS, Runt-SMMHC FRET)
O=C(O)c1cc(Cl)ccc1-c1ccc(/C=C/c2cc(C(F)(F)F)[nH]c(=O)n2)o1	Runt-CBFb FRET 52, Runt-SMMHC FRET 92 | RUNX1 CBFb TR inactive
COc1ccccc1N1CCN(/N=C/c2cc(OC)c(O)c(OC)c2)CC1	Runt-CBFb FRET 59 | RUNX1 CBFb TR inactive
Brc1ccc(-c2cnco2)cc1	none
O=c1cc(O)c2sc(Nc3ccc(F)cc3)nc2[nH]1	Runt-CBFb FRET 56 | RUNX1 CBFb TR inactive
CC(=O)Oc1ccc(-c2cc3ccccc3oc2=O)cc1	none (no result: Runt-CBFb FRET, Hck Nef HTS, Runt-SMMHC FRET)
CC(CC(F)(F)F)N1CCC(n2nccc2NC(=O)CCOc2ccccc2)CC1 (stereo unspecified)	RanGTP-Impb inh 26.5 (no result: Runt-CBFb FRET, Hck Nef HTS, Runt-SMMHC FRET) | YIC counter inactive
COc1cc(C2C(C#N)=C(N)Oc3cc(C)n(CCc4ccccc4)c(=O)c32)cc2c1OCO2 (stereo unspecified)	none
N/C(=N/OC(=O)c1ccc(Cl)cc1)c1ncc([N+](=O)[O-])s1	none
CCOc1ccc2nc(SCC(=O)N3c4ccccc4Sc4ccccc43)c(C#N)cc2c1	RanGTP-Impb inh inconclusive
COC(=O)c1ccc(C(=O)OC)c(NC(=S)N2CCCCC2C)c1 (stereo unspecified)	Runt-CBFb FRET 72, RanGTP-Impb inh inconclusive, Runt-SMMHC FRET 87 | RUNX1 CBFb TR 67
CCNC(=O)CCSc1nc(C)cc(C)n1	Runt-CBFb FRET 50 | RUNX1 CBFb TR inactive
CCc1nc(SCC(=O)O)c(C#N)cc1C	none
COCCCN(C(=O)Nc1ccccc1)C(C)c1ccncc1 (stereo unspecified)	none
C=CCn1c(O)c(N=NC(=S)Nc2ccccc2F)c2cc(S(=O)(=O)N3CCOCC3)ccc21	RanGTP-Impb inh 17.7 | YIC counter inactive
CC(C)OCCCNC(=S)Nc1ccc(S(N)(=O)=O)cc1	Runt-CBFb FRET 59.1 | RUNX1 CBFb TR inactive
CCOc1ccc(Nc2c3ccccc3nc3ccccc23)cc1	Runt-CBFb FRET 60, RanGTP-Impb inh 54 | RUNX1 CBFb TR 41 | YIC counter inactive
CCCn1c(SCC(=O)NCc2ccco2)nnc1-c1ccncc1	Runt-CBFb FRET 74 | RUNX1 CBFb TR inactive
O=C(CN1C(=O)NC2(CCCC2)C1=O)Nc1nc2c(F)cc(F)cc2s1	RanGTP-Impb inh 20 (no result: Runt-CBFb FRET, Hck Nef HTS, Runt-SMMHC FRET) | YIC counter inactive
CN1CCc2c(sc3c2C(=O)NC(c2cccs2)N3)C1 (stereo unspecified)	Runt-CBFb FRET 61.5, RanGTP-Impb inh 117.8, Runt-SMMHC FRET 77.6 | RUNX1 CBFb TR inactive
CCC/C=C(\CCC)C(NC(=O)c1ccc(C(F)(F)F)cc1)c1ccccc1 (stereo unspecified)	none (no result: Runt-CBFb FRET, Hck Nef HTS, Runt-SMMHC FRET)
c1csc(-c2ccn[nH]2)c1	none
COc1ccc(-c2cc(=O)oc3cc(OC(C)C(=O)NCCCn4ccnc4)ccc23)cc1 (stereo unspecified)	none (no result: Runt-CBFb FRET, Hck Nef HTS, Runt-SMMHC FRET)
O=[N+]([O-])c1ccc(S(=O)(=O)NCCS(=O)(=O)N2CCN(c3ccccc3)CC2)cc1	none (no result: Runt-CBFb FRET, Hck Nef HTS, Runt-SMMHC FRET)
CCCCC(=O)NNC(=S)NC(=O)c1ccc([N+](=O)[O-])cc1	Runt-CBFb FRET 54 | RUNX1 CBFb TR inactive
Cc1ncc([N+](=O)[O-])n1Cc1ccc(Br)cc1	none
COc1cc(OC)c(C2CC(=O)N3CN(c4ccccc4)CSC3=C2C#N)cc1OC (stereo unspecified)	Runt-CBFb FRET 80, Runt-SMMHC FRET 111 | RUNX1 CBFb TR inactive
C[C@H]1CN([C@@H](C)CO)C(=O)c2cccc(NC(=O)c3ccc(-c4nccs4)cc3)c2O[C@H]1CN(C)C(=O)Nc1ccccc1	none (no result: Runt-CBFb FRET, RanGTP-Impb inh, Hck Nef HTS, Runt-SMMHC FRET) | YIC counter inactive
CCc1nc2sc3c(O)cc(=O)[nH]c3c2cc1C	Runt-CBFb FRET 52.2 | RUNX1 CBFb TR 53.9
Cc1ccc(-n2cc(CNCCc3ncc(C)[nH]3)c(-c3ccc(F)cc3)n2)cc1	none (no result: Runt-CBFb FRET, Runt-SMMHC FRET)
CN1C=CC2=C(C#N)C(N)C(C#N)(C#N)C(c3ccccc3)C2C1 (stereo unspecified)	Runt-CBFb FRET 70.7, RanGTP-Impb inh 39.6, Runt-SMMHC FRET 61.5 | RUNX1 CBFb TR inactive
CCCCn1c(N)c(N(CC(C)C)C(=O)c2oc3ccc(Br)cc3c2C)c(=O)[nH]c1=O	none (no result: Runt-CBFb FRET, Hck Nef HTS, Runt-SMMHC FRET)
COc1ccc(-n2nc3c(N)n[nH]c3cc2=O)cc1	none
COc1ccc(-c2cc(=O)c3c(OC)c(OC)c(OC)c(OC)c3o2)cc1OC	none
CCCCNC(=O)c1cc2c(=O)n3cccc(C)c3nc2s1	none (no result: Runt-CBFb FRET, Hck Nef HTS, Runt-SMMHC FRET)
CN(C)c1oc(-c2ccccc2)nc1C#N	none
Cc1ccc2nc3c(cc2c1)c(NC(=O)c1ccccn1)nn3CC(C)C	Runt-CBFb FRET 53, RanGTP-Impb inh 116, Runt-SMMHC FRET 90 | RUNX1 CBFb TR inactive
O=C(O)Cn1cc(/C=C2/SC(=O)N(CC(=O)N3CCCCCC3)C2=O)c2ccccc21	RanGTP-Impb inh 17.0 | YIC counter inactive
CNC(=O)/C(C#N)=C/c1c(N2CC(C)OC(C)C2)nc2ccccn2c1=O (stereo unspecified)	Runt-CBFb FRET 94.2, RanGTP-Impb inh inconclusive, Runt-SMMHC FRET 120.7 | RUNX1 CBFb TR inactive
